Measured values taken from ChEMBL document CHEMBL1255303, “In vitro and in vivo antifungal activities of T-2307, a novel arylamidine” (2008).
Converted amounts (≈) assume the structure as drawn.

How the values were obtained:
Assay type in all cases: functional
Candida dubliniensis = assay: Antifungal activity against Candida dubliniensis ATCC MYA-577 after 48 hrs by broth microdilution method; conditions: ATCC MYA-577, 48 h
Method in brief: (§1)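 CLSI M27-A2 (yeasts) / M38-A (moulds) broth microdilution in RPMI 1640 buffered to pH 7.0 with 0.165 M MOPS. Malassezia furfur got the same medium supplemented with glucose, bile salts, glycerol, glycerol monostearate and Tween 20. Final inoculum 0.65 × 10^3–2.5 × 10^3 CFU/ml for yeasts and 0.87 × 10^4–3.8 × 10^4 CFU/ml for filamentous fungi. Incubation at 35°C except M. racemosus and F. solani, which were held at 30°C.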

Rhizopus arrhizus = assay: Antifungal activity against Rhizopus oryzae NBRC 31005 after 24 hrs by broth microdilution method; conditions: NBRC 31005, 24 h; method in brief: as §1
Trichosporon asahii = assay: Antifungal activity against Trichosporon asahii JCM 2466 after 48 hrs by broth microdilution method; conditions: JCM 2466, 48 h; method in brief: as §1
Candida albicans [1] = assay: Antifungal activity against Candida albicans ATCC 24433 after 48 hrs by broth microdilution method; conditions: ATCC 24433, 48 h
Method in brief: (§2)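 CLSI M27-A2 (yeasts) or M38-A (A. fumigatus) broth microdilution in RPMI 1640 buffered to pH 7.0 with 0.165 M MOPS. Final inocula were 0.65–2.5 × 10^3 CFU/ml for yeasts and 0.87–3.8 × 10^4 CFU/ml for filamentous fungi. Incubation was at 35°C for about 48 h (72 h for C. neoformans). MIC was the lowest concentration giving a prominent (~50%) turbidity drop versus growth control; amphotericin B required complete inhibition.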

Trichophyton rubrum = assay: Antifungal activity against Trichophyton rubrum NBRC 5467 after 72 hrs by broth microdilution method; conditions: NBRC 5467, 72 h; method in brief: as §1
Candida albicans [2] = assay: Antifungal activity against Candida albicans ATCC 64550 after 47 hrs by broth microdilution method; conditions: ATCC 64550, 47 h
Method in brief: (§3)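 Fluconazole-resistant or susceptible-dose-dependent C. albicans ATCC strains were tested by broth microdilution in RPMI 1640-MOPS. Inoculum was 1.1 × 10^3–1.5 × 10^3 CFU/ml, with incubation at 35°C for about 47 h. Yeast MIC was read as about 50% turbidity decrease relative to growth control, except amphotericin B, read at complete inhibition.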

Aspergillus fumigatus [3] = assay: Antifungal activity against Aspergillus fumigatus IFM 46895 after 48 hrs by broth microdilution method; conditions: IFM 46895, 48 h; method in brief: as §1
Cryptococcus neoformans [4] = assay: Antifungal activity against Cryptococcus neoformans ATCC 90112 after 72 hrs by broth microdilution method; conditions: ATCC 90112, 72 h; method in brief: as §2
Candida albicans [5] = assay: Antifungal activity against Candida albicans ATCC MYA-2732 after 47 hrs by broth microdilution method; conditions: ATCC MYA-2732, 47 h; method in brief: as §3
Pichia kudriavzevii [6] = assay: Antifungal activity against Candida krusei IFO 0584 after 48 hrs by broth microdilution method; conditions: IFO 0584, 48 h; method in brief: as §1
Candida albicans [7] = assay: Antifungal activity against Candida albicans TIMM 1623 after 48 hrs by broth microdilution method; conditions: TIMM 1623, 48 h; method in brief: as §1
[8] = tested on: Meyerozyma guilliermondii; assay: Antifungal activity against Candida guilliermondii clinical isolates after 48 hrs by broth microdilution method
Method in brief: (§4)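 Clinical isolates from Japanese hospitals or culture collections were tested by broth microdilution in RPMI 1640-MOPS. Inoculum was 0.57 × 10^3–2.5 × 10^3 CFU/ml for yeasts and 0.4 × 10^4–3.3 × 10^4 CFU/ml for filamentous fungi. Incubation was at 35°C for about 48 h, or 72 h where footnoted. Results were summarised as MIC range, MIC50 and MIC90.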

Candida albicans [9] = assay: Antifungal activity against Candida albicans ATCC 96901 after 47 hrs by broth microdilution method; conditions: ATCC 96901, 47 h
Method in brief: (§5)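 Fluconazole-resistant or susceptible-dose-dependent ATCC C. albicans strains were tested by CLSI M27-A2 broth microdilution in RPMI 1640–0.165 M MOPS, pH 7.0, with a final inoculum of 1.1–1.5 × 10^3 CFU/ml at 35°C for about 47 h. MIC was the lowest concentration with a prominent (~50%) turbidity decrease relative to growth control; amphotericin B was read at complete inhibition.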

Aspergillus niger = assay: Antifungal activity against Aspergillus niger NBRC 33023 after 48 hrs by broth microdilution method; conditions: NBRC 33023, 48 h; method in brief: as §1
Aspergillus fumigatus [10] = assay: Antifungal activity against Aspergillus fumigatus TIMM 0063 after 48 hrs by broth microdilution method; conditions: TIMM 0063, 48 h; method in brief: as §1
Malassezia furfur = assay: Antifungal activity against Malassezia furfur NBRC 0656 after 48 hrs by broth microdilution method; conditions: NBRC 0656, 48 h; method in brief: as §1
Candida tropicalis = assay: Antifungal activity against Candida tropicalis clinical isolates after 48 hrs by broth microdilution method; method in brief: as §4
Pichia kudriavzevii [11] = assay: Antifungal activity against Candida krusei clinical isolates after 48 hrs by broth microdilution method
Method in brief: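 Japanese hospital Candida isolates were tested by CLSI M27-A2 broth microdilution in RPMI 1640–MOPS, pH 7.0, with inocula of 0.57–2.5 × 10^3 CFU/ml at 35°C for about 48 h. Inocula came from 24-h potato dextrose agar cultures. MIC was the lowest concentration with about 50% turbidity reduction versus growth control (complete inhibition for amphotericin B). Range, MIC50 and MIC90 were reported.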

Nakaseomyces glabratus = assay: Antifungal activity against Candida glabrata clinical isolates after 48 hrs by broth microdilution method; method in brief: as §4
Aspergillus fumigatus [12] = assay: Antifungal activity against Aspergillus fumigatus IFM 49895 after 48 hrs by broth microdilution method; conditions: IFM 49895, 48 h; method in brief: as §1
[13] = tested on: Meyerozyma guilliermondii; assay: Antifungal activity against Candida guilliermondii IFO 10279 after 48 hrs by broth microdilution method; conditions: IFO 10279, 48 h; method in brief: as §1
Cryptococcus neoformans [14] = assay: Antifungal activity against Cryptococcus neoformans clinical isolates after 72 hrs by broth microdilution method; method in brief: as §4
Mucor racemosus = assay: Antifungal activity against Mucor racemosus NBRC5403 after 24 hrs by broth microdilution method; conditions: NBRC5403, 24 h
Candida albicans [15] = assay: Antifungal activity against Candida albicans ATCC MYA-1003 after 47 hrs by broth microdilution method; conditions: ATCC MYA-1003, 47 h; method in brief: as §5
Candida albicans [16] = assay: Antifungal activity against Candida albicans ATCC MYA-575 after 47 hrs by broth microdilution method; conditions: ATCC MYA-575, 47 h; method in brief: as §5

C[C@@H](c1ncncc1F)[C@](O)(Cn1cncn1)c1ccc(F)cc1F [VORICONAZOLE]
MFC (Candida dubliniensis): > 64 µg/mL
MIC (Candida dubliniensis): 0.0078 µg/mL (≈ 0.0223 µM)
MFC (Rhizopus arrhizus): 32 µg/mL (≈ 91.6 µM)
MIC (Rhizopus arrhizus): 8 µg/mL (≈ 22.9 µM)
MFC (Trichosporon asahii): > 64 µg/mL
MIC (Trichosporon asahii): 0.0625 µg/mL (≈ 0.179 µM)
MFC (Candida albicans [1]): > 64 µg/mL
MIC (Candida albicans [1]): 0.0078 µg/mL (≈ 0.0223 µM)
MFC (Trichophyton rubrum): > 64 µg/mL
MIC (Trichophyton rubrum): 0.0313 µg/mL (≈ 0.0896 µM)
MIC (Candida albicans [2]): 0.25 µg/mL (≈ 0.716 µM)
MFC (Aspergillus fumigatus [3]): 4 µg/mL (≈ 11.5 µM)
MIC (Aspergillus fumigatus [3]): 0.5 µg/mL (≈ 1.43 µM)
MFC (Cryptococcus neoformans [4]): > 64 µg/mL
MIC (Cryptococcus neoformans [4]): 0.0313 µg/mL (≈ 0.0896 µM)
MIC (Candida albicans [5]): 0.25 µg/mL (≈ 0.716 µM)
MFC (Pichia kudriavzevii [6]): 2 µg/mL (≈ 5.73 µM)
MIC (Pichia kudriavzevii [6]): 0.125 µg/mL (≈ 0.358 µM)
MFC (Candida albicans [7]): > 64 µg/mL
MIC (Candida albicans [7]): 0.0039 µg/mL (≈ 0.0112 µM)
MIC50 [8]: 0.0625 µg/mL (≈ 0.179 µM)
MIC90 [8]: 0.125 µg/mL (≈ 0.358 µM)
MIC (Candida albicans [9]): 0.5 µg/mL (≈ 1.43 µM)
MFC (Aspergillus niger): 16 µg/mL (≈ 45.8 µM)
MIC (Aspergillus niger): 0.5 µg/mL (≈ 1.43 µM)
MFC (Aspergillus fumigatus [10]): 1 µg/mL (≈ 2.86 µM)
MIC (Aspergillus fumigatus [10]): 1 µg/mL (≈ 2.86 µM)
MFC (Malassezia furfur): > 64 µg/mL
MIC (Malassezia furfur): 0.0625 µg/mL (≈ 0.179 µM)
MIC50 (Candida tropicalis): 0.0625 µg/mL (≈ 0.179 µM)
MIC90 (Candida tropicalis): 0.0625 µg/mL (≈ 0.179 µM)
MIC50 (Pichia kudriavzevii [11]): 0.5 µg/mL (≈ 1.43 µM)
MIC90 (Pichia kudriavzevii [11]): 0.5 µg/mL (≈ 1.43 µM)
MIC50 (Nakaseomyces glabratus): 0.125 µg/mL (≈ 0.358 µM)
MIC90 (Nakaseomyces glabratus): 0.5 µg/mL (≈ 1.43 µM)
MFC (Aspergillus fumigatus [12]): 8 µg/mL (≈ 22.9 µM)
MIC (Aspergillus fumigatus [12]): 2 µg/mL (≈ 5.73 µM)
MFC [13]: 0.5 µg/mL (≈ 1.43 µM)
MIC [13]: 0.0625 µg/mL (≈ 0.179 µM)
MIC50 (Cryptococcus neoformans [14]): 0.0313 µg/mL (≈ 0.0896 µM)
MIC90 (Cryptococcus neoformans [14]): 0.0625 µg/mL (≈ 0.179 µM)
MFC (Mucor racemosus): > 64 µg/mL
MIC (Mucor racemosus): > 64 µg/mL
MIC (Candida albicans [15]): 0.5 µg/mL (≈ 1.43 µM)
MIC (Candida albicans [16]): 0.0625 µg/mL (≈ 0.179 µM)

C[C@@H]1[C@H](O)[C@@H](C)/C=C/C=C/C=C/C=C/C=C/C=C/C=C/[C@H](O[C@@H]2O[C@H](C)[C@@H](O)[C@H](N)[C@@H]2O)C[C@@H]2O[C@](O)(C[C@@H](O)C[C@@H](O)[C@H](O)CC[C@@H](O)C[C@@H](O)CC(=O)O[C@H]1C)C[C@H](O)[C@H]2C(=O)O [AMPHOTERICIN B]
MFC (Candida dubliniensis): 2 µg/mL (≈ 2.16 µM)
MIC (Candida dubliniensis): 1 µg/mL (≈ 1.08 µM)
MFC (Rhizopus arrhizus): 1 µg/mL (≈ 1.08 µM)
MIC (Rhizopus arrhizus): 1 µg/mL (≈ 1.08 µM)
MFC (Trichosporon asahii): 4 µg/mL (≈ 4.33 µM)
MIC (Trichosporon asahii): 2 µg/mL (≈ 2.16 µM)
MFC (Candida albicans [1]): 1 µg/mL (≈ 1.08 µM)
MIC (Candida albicans [1]): 1 µg/mL (≈ 1.08 µM)
MFC (Trichophyton rubrum): 1 µg/mL (≈ 1.08 µM)
MIC (Trichophyton rubrum): 1 µg/mL (≈ 1.08 µM)
MIC (Candida albicans [2]): 1 µg/mL (≈ 1.08 µM)
MFC (Aspergillus fumigatus [3]): 2 µg/mL (≈ 2.16 µM)
MIC (Aspergillus fumigatus [3]): 2 µg/mL (≈ 2.16 µM)
MFC (Cryptococcus neoformans [4]): 1 µg/mL (≈ 1.08 µM)
MIC (Cryptococcus neoformans [4]): 1 µg/mL (≈ 1.08 µM)
MIC (Candida albicans [5]): 2 µg/mL (≈ 2.16 µM)
MFC (Pichia kudriavzevii [6]): 2 µg/mL (≈ 2.16 µM)
MIC (Pichia kudriavzevii [6]): 2 µg/mL (≈ 2.16 µM)
MFC (Candida albicans [7]): > 1 µg/mL
MIC (Candida albicans [7]): 1 µg/mL (≈ 1.08 µM)
MIC50 [8]: 1 µg/mL (≈ 1.08 µM)
MIC90 [8]: 1 µg/mL (≈ 1.08 µM)
MIC (Candida albicans [9]): 1 µg/mL (≈ 1.08 µM)
MFC (Aspergillus niger): 2 µg/mL (≈ 2.16 µM)
MIC (Aspergillus niger): 2 µg/mL (≈ 2.16 µM)
MFC (Aspergillus fumigatus [10]): 2 µg/mL (≈ 2.16 µM)
MIC (Aspergillus fumigatus [10]): 2 µg/mL (≈ 2.16 µM)
MFC (Malassezia furfur): 64 µg/mL (≈ 69.3 µM)
MIC (Malassezia furfur): 0.5 µg/mL (≈ 0.541 µM)
MIC (Candida tropicalis): 1 µg/mL (≈ 1.08 µM)
MIC50 (Candida tropicalis): 1 µg/mL (≈ 1.08 µM)
MIC90 (Candida tropicalis): 2 µg/mL (≈ 2.16 µM)
MIC (Pichia kudriavzevii [11]): 2 µg/mL (≈ 2.16 µM)
MIC50 (Pichia kudriavzevii [11]): 2 µg/mL (≈ 2.16 µM)
MIC90 (Pichia kudriavzevii [11]): 2 µg/mL (≈ 2.16 µM)
MIC (Nakaseomyces glabratus): 1 µg/mL (≈ 1.08 µM)
MIC50 (Nakaseomyces glabratus): 1 µg/mL (≈ 1.08 µM)
MIC90 (Nakaseomyces glabratus): 2 µg/mL (≈ 2.16 µM)
MFC (Aspergillus fumigatus [12]): 2 µg/mL (≈ 2.16 µM)
MIC (Aspergillus fumigatus [12]): 2 µg/mL (≈ 2.16 µM)
MFC [13]: 1 µg/mL (≈ 1.08 µM)
MIC [13]: 0.5 µg/mL (≈ 0.541 µM)
MIC (Cryptococcus neoformans [14]): 1 µg/mL (≈ 1.08 µM)
MIC50 (Cryptococcus neoformans [14]): 1 µg/mL (≈ 1.08 µM)
MIC90 (Cryptococcus neoformans [14]): 1 µg/mL (≈ 1.08 µM)
MFC (Mucor racemosus): 2 µg/mL (≈ 2.16 µM)
MIC (Mucor racemosus): 1 µg/mL (≈ 1.08 µM)
MIC (Candida albicans [15]): 2 µg/mL (≈ 2.16 µM)
MIC (Candida albicans [16]): 2 µg/mL (≈ 2.16 µM)
